Compounds with a hit are over-represented: about 3.5% of the library has one in this group of screens.
mABHD4 FP = inhibitors of mouse ABHD4 | purified mABHD4, FP-Rh probe fluorescence polarization | inhibition, % at 8.92 µM | 0.54% of 370,000 active | Q8VD66 | AID 720543;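 active means inhibition exceeding the mean over every tested compound plus 3 SD, cut at about 30% in these data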;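 further: 0% = plate median of compound wells and 100% = S159A mutant with DMSO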
Target sequence (Q8VD66 whole entry, looked up): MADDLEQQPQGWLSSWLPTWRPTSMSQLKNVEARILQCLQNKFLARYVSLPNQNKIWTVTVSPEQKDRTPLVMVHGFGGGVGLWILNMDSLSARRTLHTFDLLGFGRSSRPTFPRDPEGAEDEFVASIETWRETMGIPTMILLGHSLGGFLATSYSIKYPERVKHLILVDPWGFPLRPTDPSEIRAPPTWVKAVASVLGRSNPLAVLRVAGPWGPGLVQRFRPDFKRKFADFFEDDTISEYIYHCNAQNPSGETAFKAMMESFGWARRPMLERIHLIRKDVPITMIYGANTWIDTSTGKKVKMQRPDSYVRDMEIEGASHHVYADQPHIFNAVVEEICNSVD
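Test system: mABHD4 protein | Buffer or medium: HEPES pH 7.0 buffer, 150 mM NaCl, 0.01% Pluronic F-127 | Probe or stimulus: FP-Rh fluorescent activity-based probe, added after compound pre-incubation | Timing: Pre-incubation 45 min, probe exposure 60 min, at 25 °C | Technique: Fluorescence polarization, excitation 525 nm, emission 598 nm, BODIPY TMR filters | Repeats: Single well per compound (singlicate)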
SIAE primary = blocks human sialic acid acetylesterase | 0.69% of 370,000 active | SIAE FP-Rh probe binding, fluorescence polarization | inhibition, % at 9.66 µM | Q9HAT2;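 active means inhibition above a cutoff: mean of compounds within the control limits plus 3 SD of those, cut at about 17% in these data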;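 further: 0% = plate median of compound wells and 100% = probe without SIAE protein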
HTRA1 inhibitor = inhibitors of human serine peptidase HTRA1; recombinant HTRA1, FP-rhodamine activity-based probe, fluorescence polarization; inhibition, % at 5.96 µM; 0.5% of 340,000 active; AID 504803; in the data active means inhibition above about 36%;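 further: 0% = enzyme with DMSO and 100% = wells lacking enzyme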
Target sequence (Q92743 whole entry, looked up): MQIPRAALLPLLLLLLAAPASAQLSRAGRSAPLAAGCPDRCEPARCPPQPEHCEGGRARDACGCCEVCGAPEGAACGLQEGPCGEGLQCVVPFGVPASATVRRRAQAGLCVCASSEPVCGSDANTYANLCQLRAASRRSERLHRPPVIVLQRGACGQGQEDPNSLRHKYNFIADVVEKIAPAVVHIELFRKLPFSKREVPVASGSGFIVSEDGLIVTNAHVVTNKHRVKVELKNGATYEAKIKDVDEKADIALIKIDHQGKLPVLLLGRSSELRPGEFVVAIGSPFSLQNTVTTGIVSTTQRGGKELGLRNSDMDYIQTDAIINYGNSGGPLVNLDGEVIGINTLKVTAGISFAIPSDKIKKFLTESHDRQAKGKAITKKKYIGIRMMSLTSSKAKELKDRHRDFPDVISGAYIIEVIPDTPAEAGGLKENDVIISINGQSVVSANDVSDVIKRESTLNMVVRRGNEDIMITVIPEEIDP
rCAG RNA binder = r(CAG) repeat RNA binding | AID 651821 | TO-PRO-1 dye displacement fluorescence | inhibition, % at 3 µM | 1.3% of 370,000 active;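 active means inhibition above the plate cutoff, the mean of all test compounds on that plate plus 3 SD, cut at about 35% in these data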;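 further: 0% = DMSO alone and 100% = 100 µM mitoxantrone as full dye displacement; higher means more dye released from RNA so lower well fluorescence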
TCR-CD3 inh = blocks the human TCR-CD3 interaction. AID 651800. TAMRA-labeled TCR probe fluorescence, biochemical. inhibition, % at 9.4 µM. 0.37% of 360,000 active;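 further: recombinant mutant TCR 2C K166C tagged with TAMRA read by polarization; 0% = receptor in buffer alone and 100% = receptor with positive control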
PRMT1 FP inh = inhibitors of human PRMT1. Q99873. recombinant PRMT1, activity-based probe fluorescence polarization. inhibition, % at 2.79 µM. 1.3% of 370,000 active;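 active means inhibition above about 21% made by adding two undisclosed values, limit read from the data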
BSA probe FL = counter-screen for TCR-CD3 interaction inhibitors: BSA probe | inhibition, % at 9.4 µM | shares compounds with TCR-CD3 inh | 10% of 1,200 active | TAMRA-labeled BSA probe fluorescence counterscreen | AID 652035; in the data active means inhibition above about 23%;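 further: 0% = buffer low control and 100% = reference high control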
TCR-CD3 inh conf = TCR-CD3 interaction inhibition, confirmation | shares compounds with TCR-CD3 inh | TAMRA-labeled TCR probe fluorescence binding assay | inhibition, % at 9.4 µM | 48% of 1,200 active
rCAG binder conf = r(CAG) RNA repeat binding, confirmation; shares compounds with rCAG RNA binder; TO-PRO-1 dye displacement fluorescence; 70% of 4,300 active; AID 652065; inhibition, % at 3 µM;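 active means inhibition above a per-plate cutoff, the mean inhibition of sample wells plus 3 SD, cut at about 35% in these data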;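 further: loss of TO-PRO-1 fluorescence as compound displaces dye from 1x1 AA loop RNA; 0% = DMSO only wells and 100% = 100 µM mitoxantrone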
DNA CAG counter = DNA CAG dye complex inhibition counter-screen. shares compounds with rCAG RNA binder. d(CAG) DNA oligo TO-PRO-1 dye displacement, fluorescence. inhibition, % at 3 µM. 94% of 4,300 active. AID 652068;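 active means inhibition above its plate's cutoff, the mean test-well inhibition plus 3 SD, cut at about 4.8% in these data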;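 further: 0% = DNA dye mix with DMSO and 100% = 100 µM mitoxantrone; hits displace the dye from DNA and so lower well fluorescence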
DNA CAG DR = counter-screen for rCAG binders: inhibitors of DNA CAG TO-PRO-1 complex. shares compounds with rCAG RNA binder. DNA CAG/GTC duplex TO-PRO-1 dye displacement fluorescence. IC50, µM. 20% of 250 active. AID 686960; in the data active means IC50 below about 10 µM
PRMT1 inh conf = confirmation of human PRMT1 inhibitors; shares compounds with PRMT1 FP inh; recombinant His-PRMT1, activity-based probe fluorescence polarization; inhibition, % at 2.79 µM; 42% of 3,300 active;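 active means mean inhibition across replicates above the hit cutoff derived for the earlier primary screen, cut at about 22% in these data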
ABHD4 confirm = ABHD4 (mouse) inhibition, FP confirmation. shares compounds with mABHD4 FP. purified mABHD4, FP-Rh probe fluorescence polarization. 55% of 1,800 active. inhibition, % at 8.92 µM;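 active means mean inhibition across replicates above the hit cutoff set in the primary screen, cut at about 30% in these data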;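 further: 0% = wild-type ABHD4 with DMSO and 100% = catalytically dead S159A mutant with DMSO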
Active calls of the source: *; i = inactive; x = not tested or not shown; ! = repeats disagree. Unless noted, no stated cut-off is given here; in the data, active means inhibition above about 19%; inactive means the rest.

SMILES	mABHD4 FP	SIAE primary	HTRA1 inhibitor	rCAG RNA binder	TCR-CD3 inh	PRMT1 FP inh	BSA probe FL	TCR-CD3 inh conf	PRMT1 inh conf	ABHD4 confirm	others
Cc1cc2cc(CNC(=O)c3ccc(Br)o3)ccc2n1C	-7.3	-2.8	-0.8	10.7	22.5*	36.5*	5.9	7.5	4.9	x
Cc1cc(NC(=O)c2ccc(NS(=O)(=O)c3ccc(F)cc3)cc2)no1	4.8	-0.6	x	5.0	x	0.9	x	x	x	x
c1coc(-c2ccc3nncn3c2)c1	23.0	12.3	x	46.8*	35.2*	43.5*	-2.7	30.4*	39.5*	x	rCAG binder conf=45.5*;DNA CAG counter=18.5*;DNA CAG DR=i
Nc1ccc(N=Nc2ccccc2O)c(N)c1	38.7*	7.9	x	9.1	20.6*	8.9	-11.3	8.0	x	40.1*
C[c-]1[c-](C)[c-](C)[c-](C)[c-]1C.[Fe].c1cc2nccc(N3CCCC3)[c-]2c1 (stereo not drawn)	32.6*!	8.3	13.6	8.5	48.8*	25.9*	1.9	19.2*!	7.6	30.5*
O=C1c2ccc3c4c(ccc(c24)C(=O)N1CCCCO)C(=O)N(CCCCO)C3=O	37.9*	16.6	18.1	-4.9	33.5*	9.1	40.0*	25.5*	x	27.2
CC1(C)CC(=O)C(C=Nc2ccc(N)cc2)=C(O)C1	35.4*	11.1	25.9	2.7	23.2*	9.3	0.0	-0.5	x	-7.4
COc1cc2c(c(OC)c1)[C@H](/C=C/c1ccccc1)[C@@H]([C@H](O)CO)OC2	-3.0	0.2	x	4.3	x	3.9	x	x	x	x
CC(C)NC(=O)N[C@H]1C[C@@H]2O[C@@H](CO)CC[C@@H]2O[C@@H]1CCc1ccc(-c2ccc(F)cc2)cc1	-4.8	-18.1	x	-0.6	x	2.4	x	x	x	x
CCCOC(=O)c1c(NC(=O)CCC(=O)O)sc2c1CCCCC2	2.3	-0.9	-6.7	1.3	-2.8	4.2	x	x	x	x
COC(=O)C1C(O)=C(C=Nc2ccc(N)cc2)C(=O)CC1(C)C (stereo not drawn)	38.1*	16.5	26.6	3.1	26.1*	2.5	-5.4	1.2	x	4.8
C/C(=N\NC(=O)c1ccccc1O)C1C(=O)c2ccccc2C1=O	45.7*	8.8	30.3	71.8*	33.1*	0.9	-17.1	41.7*	x	63.8*	rCAG binder conf=64.4*;DNA CAG counter=17.7*
Cc1nc(S/C(=C\c2ccc(-c3ccc(C(=O)O)c(Cl)c3)o2)C(=O)O)n[nH]1	38.8*	3.9	5.5	35.5*	65.0*	33.2*	1.6	66.6*	38.7*	54.0*	rCAG binder conf=50.0*;DNA CAG counter=15.9*
CCOc1ccc(/C=C2\SC(=S)N(C)C2=O)cc1OC	-5.4	-1.8	x	4.1	-13.2	4.0	x	x	x	x
COc1ccc(CN2CCN(c3ccccc3OC)CC2)cc1OC	11.5	8.0	5.0	-6.8	-4.7	3.6	x	x	x	x
CC(=O)N(C)c1ccc(NC(=S)Nc2cccc3ccccc23)cc1	7.4	-11.9	9.1	6.8	4.7	1.6	x	x	x	x
O=C1/C(=C/C=C/c2ccco2)SC(=S)N1NS(=O)(=O)c1ccccc1	45.8*	7.1	24.7	89.3*	22.1*	53.0*	-13.6	20.8*	x	13.9	rCAG binder conf=87.3*;DNA CAG counter=61.4*
Cc1ccc(NC(=O)c2ccc(CS(=O)(=O)Cc3ccccc3C)o2)c(C)c1	-4.4	-0.7	x	4.5	x	2.2	x	x	x	x
Nc1ncnc2oc(-c3ccco3)c(-c3ccco3)c12	34.1*	35.5*	23.0	68.0*	57.7*	60.5*	-4.5	26.9*	x	4.2	rCAG binder conf=26.9;DNA CAG counter=16.3*
CC(=O)Nc1ccc(S(=O)(=O)NCc2ccc3c(c2)cc(C)n3C)cc1	46.1*	14.7	27.2	22.8	54.2*	13.8	-1.3	0.8	x	-13.4
CC(C)CCNC(=O)[C@H]1COC(O)([C@H](Cc2ccccc2)NC(=O)[C@@H](NC(=O)OCc2ccccc2)C(C)C)CN1C (stereo partly drawn)	2.9	-4.4	x	x	x	-1.2	x	x	x	x
O=c1cc(Br)c(O)c(Br)cc1Br	31.2*	2.7	14.0	13.1	20.8*	34.9*	-2.2	5.3	39.4*	18.5
Cc1cc(C(=O)N/N=C/c2cc(Cl)cc([N+](=O)[O-])c2O)c2ccccc2n1	32.1*	7.1	6.8	56.2*	36.0*	8.0	-12.9	38.8*	x	36.6*	rCAG binder conf=52.9*;DNA CAG counter=16.3*
NC1=NC(=O)/C(=C\c2ccco2)S1	31.0*	12.6	17.9	36.9*	23.2*	63.3*	-5.3	16.6	x	12.2	rCAG binder conf=15.4;DNA CAG counter=5.7*
C[C@H]1C(c2ccccc2F)O[C@]2(C[C@H](O)c3ccccc3O2)C[C@@H]1O (stereo partly drawn)	-8.8	0.2	x	-2.2	x	-7.8	x	x	x	x
SMILES	mABHD4 FP	SIAE primary	HTRA1 inhibitor	rCAG RNA binder	TCR-CD3 inh	PRMT1 FP inh	BSA probe FL	TCR-CD3 inh conf	PRMT1 inh conf	ABHD4 confirm	others
COc1ccc(CCn2c(O)c(C3=c4ccccc4=NC3=O)sc2=S)cc1OC	0.6	-0.4	-1.3	0.2	-7.1	1.2	x	x	x	x
CC(C)CN1C(=O)CC(Sc2ccccc2C(=O)O)C1=O (stereo not drawn)	-0.2	-1.6	-2.0	1.2	3.0	1.8	x	x	x	x
COc1cc(OC)c2cc(C(=O)N/N=C/c3cccc(OC)c3O)[nH]c2c1	31.6*	11.7	15.0	13.6	23.5*	-2.7	-10.8	6.5	x	58.0*
O=C1NC(=S)NC1=Cc1ccco1	32.6*	-5.4	13.6	17.2	24.1*	63.8*	4.2	21.2*	12.5	5.7
CCOC(=O)Nc1nc(C)c(C(=O)c2ccc(Cl)cc2)s1	-1.4	-9.6	2.2	5.5	6.7	-1.6	x	x	x	x
N#C/C(=C\c1ccc(O)c(O)c1)C(=O)c1ccc(O)c(O)c1	23.9	11.4	33.9	30.9	22.9*	35.2*	11.6	72.4*	18.7	x
CCOC(=O)C1=C(C)N=c2s/c(=C\c3ccc(C(=O)O)cc3)c(=O)n2C1c1ccc(F)cc1 (stereo not drawn)	0.6	-1.1	-2.4	6.4	-6.1	12.6	x	x	x	x
O=C(OC12CCCN(C1)/C(=C/c1ccc(Cl)cc1)C2)c1ccc(Cl)cc1 (stereo not drawn)	0.6	1.8	x	5.9	x	-0.4	x	x	x	x
CSCCCNC(=O)CN1C(=O)C2CCCCN2C(=O)c2ccccc21 (stereo not drawn)	6.0	11.4	x	4.0	x	-5.4	x	x	x	x
COc1cc(NC(=O)c2ccc3c(c2)C(=O)N(CCC(C)C)C3=O)c(C(=O)O)cc1OC	3.1	4.4	5.1	6.0	9.6	-2.2	x	x	x	x
